This is one part of a sample in which hits are shown more often than they occur.
CD11b adhes inh – CD11b/CD18-fibrinogen binding inhibition; K562 CD11b/CD18 adhesion to fibrinogen, ATPlite luminescence; Mn2+ added to activate the integrin; inhibition, % at 10 µM; AID 1497; 93,000 compounds, 0.54% hits;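 active means primary inhibition of 50% or more at 10 µM, then 40% or more on retest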
Target sequence (P05107 whole entry, looked up, other chains not shown): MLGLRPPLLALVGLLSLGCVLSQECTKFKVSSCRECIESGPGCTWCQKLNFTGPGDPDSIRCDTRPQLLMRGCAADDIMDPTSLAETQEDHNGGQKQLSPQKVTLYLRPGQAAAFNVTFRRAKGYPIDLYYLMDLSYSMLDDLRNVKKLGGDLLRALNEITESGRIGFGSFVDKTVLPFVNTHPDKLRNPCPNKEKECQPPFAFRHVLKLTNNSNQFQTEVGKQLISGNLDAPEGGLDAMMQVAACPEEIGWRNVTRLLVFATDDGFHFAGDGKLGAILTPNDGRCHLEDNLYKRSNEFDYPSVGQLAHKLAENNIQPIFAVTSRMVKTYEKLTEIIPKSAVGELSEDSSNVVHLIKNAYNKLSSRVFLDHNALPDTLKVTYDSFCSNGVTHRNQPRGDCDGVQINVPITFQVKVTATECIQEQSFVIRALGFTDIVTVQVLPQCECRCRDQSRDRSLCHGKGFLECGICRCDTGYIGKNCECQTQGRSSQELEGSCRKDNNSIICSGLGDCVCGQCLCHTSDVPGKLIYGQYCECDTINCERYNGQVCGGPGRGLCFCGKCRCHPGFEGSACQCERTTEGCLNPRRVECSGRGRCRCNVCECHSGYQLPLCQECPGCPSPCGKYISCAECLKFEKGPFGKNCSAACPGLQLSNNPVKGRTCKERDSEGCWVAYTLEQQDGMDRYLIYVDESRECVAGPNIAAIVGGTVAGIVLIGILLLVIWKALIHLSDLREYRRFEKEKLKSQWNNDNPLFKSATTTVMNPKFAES
Mac1 fbg enh – enhancers of human CD11b/CD18 binding to fibrinogen | 93,000 compounds, 0.07% hits | K562 CD11b/CD18 adhesion to fibrinogen, ATPlite luminescence | AID 1499 | P05107+P11215 | activation, % at 10 µM;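 active means 10 µM primary screen giving 50% or more activity, confirmed by 40% or more on retest at that dose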
E coli WT exp – E. coli BW25113 growth inhibition, expanded screen. growth inhibition, % at 100 µM. OD600 absorbance. 98,000 compounds, 0.15% hits. AID 710;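 active means growth inhibition above about 50% at one test dose, limit read from the data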;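 further: growth measured after 20 h incubation at 37 °C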
Ecoli tolC – E. coli tolC mutant growth inhibition | E. coli BW25113 tolC mutant growth, OD615 | growth inhibition, % at 10 µM (by protocol) | 65,000 compounds, 2.2% hits | AID 573;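 active means growth inhibition at or above a cutoff equal to the mean over every tested compound plus 3 SD, cut at about 60% in these data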;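 further: growth measured after 20 h incubation at 37 °C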
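Doses: one dose of 10 µM final / Material: E. coli BW25113 ΔtolC::kan, tolC deletion mutant strain / Buffer or medium: LB with kanamycin 50 µg/mL / Evaluation: percent growth inhibition / Detection: optical density read at 615 nm / Incubation: 37 °C, 20 h exposure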
* hit, by the source's call; . = no result given.

SMILES	CD11b adhes inh	Mac1 fbg enh	E coli WT exp	Ecoli tolC
O=C(N1CCN(c2ccccc2F)CC1)C1(c2cccs2)CCOCC1	3	2	.	.
CCOc1cccc(NC(=O)C2CC(=O)N(C)C(=Nc3cccc(F)c3)S2)c1 (stereo unspecified)	-8	0	-2	88*
O=C1CCCN1c1cc(Cl)ccc1Cl	8	0	4	6
Fc1ccc(CSc2nc3ccccc3[nH]2)c2ccccc12	77*	-8	-4	.
O=C(NCc1ccc(F)cc1)c1cc(-c2ccco2)on1	-2	7	0	-9
CCCCCn1c(N2CCC(Cc3ccccc3)CC2)nc2c1c(=O)[nH]c(=O)n2C	.	.	.	71*
CCn1c(C(=O)OC)cc2c1ccn2-c1ccc(F)cc1	-1	-1	4	96*
CC1=C(C(=O)OC2CCCC2)C(c2ccc(C)o2)C2=C(CC(c3cccs3)CC2=O)N1 (stereo unspecified)	36	0	-5	65*
O=C1c2cccc(OCC(=O)N3N=C(c4cccs4)CC3c3ccc(F)cc3)c2CCN1Cc1cccnc1 (stereo unspecified)	4	75	.	.
CCOC(=O)CSc1nnc(NC(=O)c2cccc([N+](=O)[O-])c2C)s1	4	-2	.	.
Cc1ccnc(SCC(=O)Nc2oc(-c3ccccc3)c(-c3ccccc3)c2C#N)n1	46	-4	-13	1
CCOc1ccc(S(=O)(=O)n2cc(-c3ccc(F)cc3)c(N)n2)cc1	-3	1	-8	.
CCc1ccccc1NS(=O)(=O)c1ccc2[nH]cc(C(=O)NCc3ccco3)c(=O)c2c1	.	.	1	100*
O=C(Nc1cccc(Cl)c1)Nc1nccs1	9	0	77*	69*
CC(=O)Nc1cc(OC(C)=O)c2nonc2c1OC(C)=O	59*	-5	.	-21
Cc1c(C(=O)OC2CCCC2C)[nH]c2c1C(=O)CCC2 (stereo unspecified)	23	1	-1	84*
O=C(CSc1ccc2ccccc2c1)NC1CCCc2ccccc21 (stereo unspecified)	5	4	.	.
CCOC(=O)N1CCN(C(=O)C2CCCN(Cc3nc(-c4ccc(Cl)cc4)oc3C)C2)CC1 (stereo unspecified)	70*	-6	3	7
Cc1ccc(-c2noc(CCC(=O)N3CCN(c4cccc(C(F)(F)F)c4)CC3)n2)cc1	34	8	-1	64*
N#Cc1c(NC(=O)CSc2n[nH]c(Cc3ccccc3)n2)oc(-c2ccccc2)c1-c1ccccc1	86	-11	-13	64*
COc1ccc2nc(C)cc(N3CCOCC3)c2c1	-34	3	-2	-18
Cc1ccc(-c2noc(C3CCCN(C(=O)c4ccc(F)cc4F)C3)n2)cc1 (stereo unspecified)	6	0	-2	39
Cc1cccc(OCCC(=O)Nc2ccc(S(=O)(=O)N3CCCC3)cc2)c1	.	.	-7	34
CCn1c(SC)nnc1-c1sc2cc(Cl)ccc2c1Cl	17	5	-7	77*
CC(Oc1ccc(Cl)cc1Cl)C(=O)Nc1ccc(S(=O)(=O)Nc2cnc3ccccc3n2)cc1 (stereo unspecified)	78*	6	8	.
SMILES	CD11b adhes inh	Mac1 fbg enh	E coli WT exp	Ecoli tolC
Cc1nc(N2CCN(c3ccccc3)CC2)nc2c1C(=O)CCC2	6	3	-1	91*
O=c1c2ccccc2n(Cc2cccc(F)c2)c(=O)n1C1CCCC1	-14	1	-13	77*
Cc1ccccc1OCCCN1C(=O)C(=O)c2cccc(C)c21	6	-5	4	100*
Cc1c(NC(=O)Nc2ccc(Cl)c(Cl)c2)c(=O)n(-c2ccccc2)n1C	-7	2	13	100*
COc1ccc(-n2c(O)cnc2Nc2nc(C)cc(C)n2)cc1OC	-50	-1	1	.
Cc1ccc(-c2nnn(CC(=O)N3CCCc4ccccc43)n2)cc1	.	.	-2	.
O=C(CSc1nc2ccccc2o1)Nc1nc2ccccc2s1	9	83*	-4	33
CCOC(=O)COc1ccc(S(=O)(=O)NCc2ccncc2)cc1	80	-9	7	1
CCC(C)(C)n1nnnc1C(c1cc2ccc(C)cc2[nH]c1=O)N(Cc1cccnc1)Cc1ccco1 (stereo unspecified)	-24	2	-9	71*
COCCn1c(-c2ccc(Cl)cc2)cnc1SCC(=O)NCCc1ccc(OC)c(OC)c1	53*	-2	.	.
O=C(Nc1ccc(Cl)cc1)N1CCC(c2nc(-c3cccs3)no2)CC1	.	0	-4	100*
Cc1c(C(=O)N2CCCc3ccccc32)oc2ccc(S(=O)(=O)N3CCOCC3)cc12	-16	-2	-4	3
COC(=O)c1ccc(/C(O)=C(\C#N)c2nc3ccccc3s2)cc1	103*	-10	-6	65*
C(=C\c1ccccc1)/CSc1nnc(-c2ccccn2)n1Cc1ccco1	11	-2	-12	93*
CCOC(=O)c1ccc(N2C(=O)c3n[nH]c(C)c3C2c2ccc(OC)cc2OC)cc1 (stereo unspecified)	.	.	.	68*
COCc1cc(CN2CCCC2)c(O)c2ncccc12	-8	-3	34	10
COc1ccc(CNC(=O)c2cc(-c3ccco3)on2)cc1	.	.	-8	-23
CC1=C(C(=O)OC2CCCCCC2)C(c2ccc(C)o2)C2=C(CCCC2=O)N1 (stereo unspecified)	.	.	-7	100*
Cn1cc(C(=O)c2ccc(Cl)cc2Cl)cc1C(=O)N/N=C(\N)COc1cccc(C(F)(F)F)c1	6	-2	-8	.
CCOc1ccc(S(=O)(=O)NCc2ccncc2)cc1	98*	-7	-2	.
CCOC(=O)c1cnn(-c2cc(Oc3ccccc3)ncn2)c1N	52*	0	0	.
COc1ccccc1OCCSc1nnnn1-c1ccc(C)cc1	-8	5	4	65*
O=S(=O)(Nc1ccc(-c2nc3ccccc3o2)cc1)c1ccccc1	15	2	0	93*
CCN(CC)S(=O)(=O)c1ccc(C)c(NC(=O)COC(=O)c2ccc(C)c(S(=O)(=O)N3CCOCC3)c2)c1	10	-3	-4	.
CCOc1ccc(S(=O)(=O)Nc2cccc(Cl)c2)cc1	.	.	.	73*
SMILES	CD11b adhes inh	Mac1 fbg enh	E coli WT exp	Ecoli tolC
N#Cc1c(NC(=O)c2ccc(Cn3cc(Br)cn3)o2)sc2c1CCCCCC2	100	-5	-16	61*
COCCn1cnc2c1c(=O)n(CC(=O)OCC(=O)NCC(F)(F)F)c(=O)n2Cc1ccccc1	-16	4	.	.
O=C1N/C(=N/Nc2ccccc2)S/C1=C\c1ccccc1	79*	-12	-4	.
COC(=O)c1cn(NC(=O)/C=C/c2ccc(OC)c(OC)c2)c(=O)c2ccccc12	1	7	.	.
C=C(C)COc1ccc(-c2[nH]ncc2Oc2cccc(OC)c2)c(O)c1	40	-1	13	100*
N#Cc1c(-c2ccc(Cl)cc2)ccn2nc(C3CCCCC3)nc12	-2	-1	-9	.
CCN(CC)CCNCc1ccc(-c2ccc(Cl)cc2)o1	3	-8	11	8
COc1ccc(NC(=O)/C(=C/c2cccnc2)NC(=O)c2cccs2)cc1	-3	7	.	.
COc1ccc(NC(=O)CCC2CCCCC2)cc1S(=O)(=O)N1CCCCC1	54	-11	.	.
CCN1CC=C2C(C1)C(c1ccc(Cl)s1)C(C#N)=C(N)C2(C#N)C#N (stereo unspecified)	4	-1	9	8
COc1ccc(N=Nc2nc3cc(Br)c(Br)cc3n2C)c(OC)c1	17	10	.	.

Assay outcomes: PubChem BioAssay, several laboratories
